Shown are actives, neighbours in structure and some others; about 2.1% of the full set was active somewhere.
FXIa inh 1536: human FXIa protease inhibitors, primary screen, biochemical, 1536-well; Coagulation factor XI (Homo sapiens), P03951; purified FXIa, Boc-Glu-Ala-Arg-AMC fluorogenic substrate; inhibition, % at 5 µM; 220,000 tested, 0.14% active; AID 798, 2007;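 active = inhibition of at least 40%; inactive = inhibition below 40%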;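 note: fluorescence of freed AMC excited at 355 nm; 0% = enzyme without compound and 100% = no enzyme blank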
PGE2 EP2 inh: human EP2 receptor antagonists, primary screen, TR-FRET cAMP, C6 glioma cells; Prostaglandin E2 receptor EP2 subtype (Homo sapiens), P43116; C6 glioma cells expressing human EP2; cells stimulated with saturating PGE2; inhibition, % at 25 µM; 260,000 tested, 0.52% active;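 active = percent inhibition above 40 after rounding to a whole number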;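 note: rat C6 glioma host cells with rolipram phosphodiesterase inhibitor present; the protocol text gives 20 µM as final concentration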
FXIIa inh: human FXIIa protease inhibitors, primary screen, biochemical, 1536-well; 220,000 tested, 0.3% active; purified FXIIa, Boc-QGR-AMC fluorogenic substrate, 2 h; inhibition, % at 5 µM; in the data active = inhibition above about 40%;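 note: 0% = enzyme with no compound and 100% = blank without enzyme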
thrombin 1536: human alpha-thrombin inhibitors, primary screen, counter-screen for coagulation protease inhibitor project, biochemical, 1536-well, fluorogenic AMC substrate; Prothrombin (Homo sapiens), P00734; Boc-VPR-AMC fluorogenic substrate cleavage; inhibition, % at 5 µM; 220,000 tested, 0.26% active; AID 1046, 2008;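 active = inhibition at or above 40%; inactive = inhibition below 40%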;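 note: 0% = enzyme with no compound and 100% = wells without enzyme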
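Material: Human alpha-thrombin protein | Buffer or medium: pH 7.5 Tris-saline with Tween 20 | Reagent: Boc-VPR-AMC substrate, 15 µM final | Schedule: Reaction at ambient temperature | Detection: AMC fluorescence at 355 nm excitation and 460 nm emission | Evaluation: Percent inhibition scaled between no-compound controls and no-enzyme blanks | Controls: no-compound enzyme wells and no-enzyme blanks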
EP2 modulator: EP2 receptor modulators, cAMP readout, primary screen, cell-based, HTRF cAMP, PGE2 stimulation; Prostaglandin E2 receptor EP2 subtype (Homo sapiens), P43116; EP2-expressing cells, cAMP HTRF FRET, PGE2 co-stimulation; induction, % at 25 µM; 260,000 tested, 0.83% active; AID 940, 2007;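 active = compounds whose cAMP rise, as percent of the full-agonist control response, exceeds 60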;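 note: rat C6 glioma line stably carrying human EP2 under a CMV promoter; the protocol text gives 20 µM as final concentration; 100% = response of wells given 1 µM PGE2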
hK5 inh: human KLK5 protease inhibitors, primary screen, biochemical, 1536-well; recombinant hK5, fluorogenic AMC substrate cleavage; 210,000 tested, 0.59% active; inhibition, % at 5 µM;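 active = inhibition of 40% or more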;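 note: 0% = enzyme controls without compound and 100% = no-enzyme blanks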
The depositor's hits bear a star.

What do the screens show for `CCN(CC)S(=O)(=O)c1cccc(-c2nnc(SC(C)C(=O)NCCC3=CCCCC3)o2)c1` (stereo unspecified)?
FXIa inh 1536: -8.2; PGE2 EP2 inh: 3.4; FXIIa inh: -12.8; thrombin 1536: -4.7; EP2 modulator: -4.5; hK5 inh: 8.1

How did CCN(CC)CCCNC(=S)N(CCO)Cc1cc2ccc(C)cc2[nH]c1=O do in these assays?
PGE2 EP2 inh: 11.7; EP2 modulator: -35.4

Results for C[C@]12CC[C@@H]3c4ccc(O)cc4CC[C@H]3[C@@H]1CCC2=O ?
FXIa inh 1536: -0.1; PGE2 EP2 inh: 15.1; FXIIa inh: 10.3; thrombin 1536: 0.1; EP2 modulator: -51.8; hK5 inh: -11.9

Results for COc1ccc2c3c([nH]c2c1)[C@H]1C[C@@H]2[C@H](C[C@@H](O)[C@H](OC)[C@H]2C(=O)O)CN1CC3 ?
PGE2 EP2 inh: 51.2*; EP2 modulator: 12.1

Results for COc1cc(/C=C2\NC(=S)N(C)C2=O)ccc1O ?
FXIa inh 1536: 0.5; PGE2 EP2 inh: 6.7; thrombin 1536: -2.1; EP2 modulator: -8.6; hK5 inh: 1.4

How did COc1ccc(N2C(=S)N=C(Nc3ccccc3)C23CCCCC3)cc1 do in these assays?
FXIa inh 1536: -2.1; PGE2 EP2 inh: 9.4; FXIIa inh: 10.1; thrombin 1536: 101.1*; EP2 modulator: 23.8; hK5 inh: 0.7

What do the screens show for `COc1ccc(CCNC(=O)Cn2c(-c3cccs3)cc3cccnc32)cc1OC`?
PGE2 EP2 inh: 4.5; EP2 modulator: -29.7

How did CCOC(=O)CC1C(=O)NCCN1Cc1cccc(C(F)(F)F)c1 (stereo unspecified) do in these assays?
FXIa inh 1536: -8.1; PGE2 EP2 inh: 6.7; FXIIa inh: -3.8; thrombin 1536: -6.8; EP2 modulator: 11.8; hK5 inh: 40.3*

How did CC1(C)Oc2ccc(C(=O)Nc3ccc(F)c(Cl)c3)cc2N(CC(=O)N2CCOCC2)C1=O do in these assays?
PGE2 EP2 inh: 13.7; EP2 modulator: -22.3

What do the screens show for `CCc1cccc(CC)c1N(COC)C(=O)Cn1c(CO)nc2ccccc21`?
FXIa inh 1536: 8.4; PGE2 EP2 inh: 4.6; FXIIa inh: 43.4*; thrombin 1536: -1.2; EP2 modulator: 13.4; hK5 inh: 4.1

Results for CC(C)c1ccc(O)c(O)c(=O)c1 (tested in a mixture with another compound) ?
PGE2 EP2 inh: 40.8*; EP2 modulator: 47.5

How did COc1cc(C)cc2c(-c3c(O)cc(O)c4c3C[C@H](C)N[C@@H]4C)cc(-c3cc(-c4c(O)cc(O)c5c4C[C@H](C)N[C@@H]5C)c4cc(C)cc(OC)c4c3O)c(O)c12 do in these assays?
PGE2 EP2 inh: 41.1*; EP2 modulator: -11.8

How did O=C(Nc1cccc([N+](=O)[O-])c1)Nc1cccc([N+](=O)[O-])c1 do in these assays?
FXIa inh 1536: 2.8; PGE2 EP2 inh: 5.8; FXIIa inh: 13.1; thrombin 1536: -15.0; EP2 modulator: -59.4; hK5 inh: -4.7

Results for CCOC(=O)C1CCCN(C2CC(=O)N(c3ccc(C)cc3)C2=O)C1 (stereo unspecified) ?
FXIa inh 1536: 12.3; PGE2 EP2 inh: 10.3; FXIIa inh: 19.2; thrombin 1536: 12.4; EP2 modulator: -8.1; hK5 inh: 40.5*

What do the screens show for `Cc1ccc(OCC(=O)Nc2ccccc2N2CCCC2)cc1`?
PGE2 EP2 inh: 28.1; EP2 modulator: 44.1

Results for Cc1cc(O)c(-c2cc(O)c(C)cc2O)cc1O ?
FXIa inh 1536: 11.9; PGE2 EP2 inh: 134.1*; FXIIa inh: 6.8; thrombin 1536: -1.9; EP2 modulator: -28.0; hK5 inh: -4.2

What do the screens show for `Cc1cc(C(=O)N/N=C/c2c(C)nn(-c3ccccc3)c2C)n[nH]1`?
FXIa inh 1536: 26.1; PGE2 EP2 inh: 6.0; FXIIa inh: 34.4; thrombin 1536: 17.5; EP2 modulator: 1.0; hK5 inh: 89.2*

Bioassay records as filed in PubChem BioAssay.
